Here are results for 23 compounds from ChEMBL document CHEMBL1138361, “4-acyl-1-(4-aminoalkoxyphenyl)-2-ketopiperazines as a novel class of non-brain-penetrant histamine H3 receptor antagonists” (J Med Chem, 2007).

The nature of data set [1]: Partition coefficient, log D at pH 7.4. The format is physicochemical. To be noted: octanol/water. The essentials: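 Compound in phosphate buffer was shaken with buffer-saturated octanol (3 × 50 inversions). Phases were separated by centrifugation at 300g for 15 min. Both phases were quantified by HPLC, and log D was calculated from peak areas normalized to injection volume.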

A short description of data set [2]: AUC in CD Sprague-Dawley rat at 3.0 mg/kg, po. The data set is classed as ADME, organism-based. Also on record: dose 3 mg/kg, route oral. To be noted: plasma. The essentials: (§1)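 Single iv and oral doses given to male CD Sprague-Dawley rats (1 mg/kg iv, 3 mg/kg po) and male Beagle dogs (1 mg/kg iv, 2 mg/kg po). Vehicle was a DMSO-PEG 200-water (5:45:50) solution. Serial and terminal blood samples were taken at time points up to 7, 12 or 24 h postdose.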

Data set [3] in a line: Cmax in CD Sprague-Dawley rat at 3.0 mg/kg, po. The data set is classed as ADME, organism-based. Also on record: dose 3 mg/kg, route oral. To be noted: in vivo. The essentials: as §1
Data set [4] is described as follows: Tmax in CD Sprague-Dawley rat at 3.0 mg/kg, po. Further details: dose 3 mg/kg, route oral. The format is ADME, organism-based. The following applies: in vivo. Put shortly: as §1
Data set [5] can be described thus: Ratio of drug level in brain to blood in CD Sprague-Dawley rat at 1 mg/kg, iv after 5 mins. To be noted: brain and blood. Further details: dose 1 mg/kg, route intravenous. The format is ADME, organism-based. Put shortly:
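Male CD Sprague-Dawley rats were dosed iv in DMSO-PEG 200-water (5:45:50). Blood and brain were collected 5 min postdose under terminal isoflurane anesthesia. Blood was protein-precipitated; brain was homogenized and extracted. Parent drug was quantified by LCMS/MS.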

A short description of data set [6]: AUC in CD Sprague-Dawley rat at 1.0 mg/kg, iv. The format is ADME, organism-based. Further details: dose 1 mg/kg, route intravenous. The following applies: plasma. Put shortly: as §1
Data set [7] can be described thus: Volume of distribution in CD Sprague-Dawley rat at 1.0 mg/kg, iv. The following applies: in vivo. Further details: dose 1 mg/kg, route intravenous. The format is ADME, organism-based. Put shortly: as §1
Data set [8] is described as follows: Half life in CD Sprague-Dawley rat at 1.0 mg/kg, iv. The format is ADME, organism-based. Also on record: dose 1 mg/kg, route intravenous. The following applies: in vivo. Put shortly:
as §1

A short description of data set [9]: Clearance in CD Sprague-Dawley rat at 1.0 mg/kg, iv. The format is ADME, organism-based. Further details: dose 1 mg/kg, route intravenous. To be noted: in vivo. The essentials:
as §1

Data set [10] can be described thus: Cmax in CD Sprague-Dawley rat at 1.0 mg/kg, iv. To be noted: in vivo. The format is ADME, organism-based. Further details: dose 1 mg/kg, route intravenous. The essentials:
as §1

Data set [11] is described as follows: Tmax in CD Sprague-Dawley rat at 1.0 mg/kg, iv. The format is ADME, organism-based. Further details: dose 1 mg/kg, route intravenous. The following applies: in vivo. Put shortly:
as §1

In [1], `CS(=O)(=O)c1cccc(C(=O)N2CCN(c3ccc(OCCCN4CCCCC4)cc3)C(=O)C2)c1` showed a logD of -1.22.
On the same count and under the same terms, with `O=C(c1cc(F)cc(F)c1)N1CCN(c2ccc(OCCCN3CCCCC3)cc2)C(=O)C1` the figure was 0.2.
In data set [1], `O=C(c1ccc(C(=O)N2CCN(c3ccc(OCCCN4CCCCC4)cc3)C(=O)C2)cc1)N1CCC1` gave a log distribution coefficient (logD) of -0.95.
The same measure, in the same setting: with `CS(=O)(=O)c1cccc(C(=O)N2CCN(c3ccc(OC4CCN(C5CCCC5)CC4)cc3)C(=O)C2)c1` the figure was -0.41; with `O=C(c1cc(F)cc(F)c1)N1CCN(c2ccc(OC3CCN(C4CCCC4)CC3)cc2)C(=O)C1`, 1.03.
Same read-out and setting: next, `O=C(c1ccc(F)cc1F)N1CCN(c2ccc(OC3CCN(C4CCCC4)CC3)cc2)C(=O)C1`: 0.96; `CC(C)N1CCC(Oc2ccc(N3CCN(C(=O)c4ccc(F)cc4F)CC3=O)cc2)CC1`: -0.05; `C[C@H]1CCCN1CCCOc1ccc(N2CCN(C(=O)c3cc(F)cc(F)c3)CC2=O)cc1`: 0.09.
Same read-out and setting: with `O=C(c1cc(F)cc(F)c1)N1CCN(c2ccc(OCCCN3CCCC3)cc2)C(=O)C1` the figure was -0.38; with `C[C@@H]1CCCN1CCCOc1ccc(N2CCN(C(=O)c3ccc(F)cc3)CC2=O)cc1`, -0.13.
In turn, `O=C(c1ccc(F)cc1F)N1CCN(c2ccc(OCCCN3CCCCC3)cc2)C(=O)C1` had a logD in data set [1] of 0.1.
`CS(=O)(=O)c1ccc(C(=O)N2CCN(c3ccc(OC4CCN(C5CCC5)CC4)cc3)C(=O)C2)cc1.O=CO` yielded an AUC in data set [2] of 67 ng·h/mL. In addition, the Cmax in [3] was 10 ng/mL. This compound also came in with a logD in data set [1] of -0.38. For the same compound, the Tmax in [4] came to 4 h.
In the case of `O=C(c1ccc(C(=O)N2CCN(c3ccc(OC4CCN(C5CCC5)CC4)cc3)C(=O)C2)cc1)N1CCC1.O=CO`, the Kp at 5 min in data set [5] is 0.1. Further, the logD in data set [1] is -0.29.
In the case of `N#Cc1ccc(C(=O)N2CCN(c3ccc(OCCCN4CCCCCC4)cc3)C(=O)C2)cc1`, the logD in data set [1] is -0.39.
For the compound `O=C(c1ccc(F)cc1)N1CCN(c2ccc(OCCCN3CCCC3)cc2)C(=O)C1.O=CO`, the values for the AUC in data set [6] and in data set [2] were 536 ng·h/mL and 355 ng·h/mL, respectively. The same compound displayed a distribution volume (Vd) in data set [7] of 2 L/kg. This compound also showed a half-life in data set [8] of 1.3 h. Moreover, the clearance in data set [9] amounted to 31 mL/min/kg. For the same compound, the Cmax in data set [3] turned out to be 40 ng/mL; in data set [10], 342 ng/mL. Also, the results for the Tmax in data set [11] and in data set [4] were 4.8 min and 7 h, respectively. Besides, in [1], the logD was 0.14.
The compound `CC(C)N1CCC(Oc2ccc(N3CCN(C(=O)c4cc(F)cc(F)c4)CC3=O)cc2)CC1` yielded a logD in data set [1] of 0.06.
As for `N#Cc1ccc(C(=O)N2CCN(c3ccc(OCCCN4CCCCC4)cc3)C(=O)C2)cc1`, in [1], the pH-dependent lipophilicity (logD) was -0.38.
On the same count and under the same terms, next, `Cc1ccc(C(=O)N2CCN(c3ccc(OCCCN4CCCCC4)cc3)C(=O)C2)cc1`: 0.48.
As to `CC(C)(C)C(=O)N1CCN(c2ccc(OCCCN3CCCCC3)cc2)C(=O)C1.Cl`, the Kp at 5 min in data set [5] was 0.1. This compound also came in with a logD in data set [1] of -0.02.
As for `O=C(c1ccccc1)N1CCN(c2ccc(OC3CCN(C4CCC4)CC3)cc2)C(=O)C1`, the log distribution coefficient (logD) in [1] is 0.73.
With `Cl.O=C(c1ccc(Cl)cc1)N1CCN(c2ccc(OC3CCN(C4CCC4)CC3)cc2)C(=O)C1`, in data set [5], the concentration ratio (Kp) at 5 min was 0.4. In [1], this compound registered a log distribution coefficient (logD) of 1.51.
`Cc1ccc(C(=O)N2CCN(c3ccc(OC4CCN(C5CCC5)CC4)cc3)C(=O)C2)cc1` showed a pH-dependent lipophilicity (logD) in data set [1] of 1.3.
In [1], `O=C(c1ccccc1)N1CCN(c2ccc(OCCCN3CCCCC3)cc2)C(=O)C1` came in with a pH-dependent lipophilicity (logD) of -0.09.

The term logD denotes lipophilicity at a set pH, counting ionised and neutral species. In general, AUC refers to the area under the concentration-time curve, a measure of exposure. High values mean more exposure, low ones less exposure. By Cmax is commonly meant the peak of the concentration-time curve. By Tmax is commonly meant the time from dosing to the highest level. Broadly, the Kp is tissue or fluid exposure divided by exposure in the circulation. As usually defined, the Vd is a proportionality between amount in the body and measured concentration, not a real space. The low end stands for little distribution into tissue, the high end for wide distribution into tissue. The half-life is the time in which the quantity being followed falls by half. What is called clearance is the volume of plasma or blood freed of the substance per unit of time. High values mean efficient removal, low ones inefficient removal.
